This is an account of results in ChEMBL document CHEMBL1151431, “Role of lon, an ATP-dependent protease homolog, in resistance of Pseudomonas aeruginosa to ciprofloxacin” (2007).

≈ marks a conversion by molar mass, not a printed value. Calls of active or inactive are those of the source. No cut-off for these calls is given here. Some results are limits rather than exact numbers.

In assay [1] the test system is Pseudomonas aeruginosa. Kind of assay: Antibacterial activity against 63_H5 allele containing Pseudomonas aeruginosa PAO1 H1133 mutant strain with nfxB::lux mutation after 24 hrs by broth microdilution technique. Format: functional. In a few lines: (§1)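 Broth microdilution MIC with P. aeruginosa PAO1 H103 (wild type), Tn5-lux insertion mutants or complemented strain. Overnight LB cultures grown at 37°C with agitation, diluted 1:1,000 in LB. Antimicrobials made fresh daily. Growth scored after 24 h at 37°C. Four independent repeats; mode reported.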
(Broth dilution looks for growth in wells or tubes with falling amounts of substance.)

Assay [2] concerns Pseudomonas aeruginosa. Kind of assay: Antibacterial activity against 69_C12 allele containing Pseudomonas aeruginosa PAO1 H1109 mutant strain with recA::lux mutation after 24 hrs by broth microdilution technique. The assay is classed as functional. The essentials: as §1
In assay [3] the test system is Pseudomonas aeruginosa. Kind of assay: Antibacterial activity against 74_D9 allele containing Pseudomonas aeruginosa PAO1 H1105 mutant strain with lon::lux mutation after 24 hrs by broth microdilution technique. The assay is classed as functional. In a few lines: as §1
Assay [4] has as its system Pseudomonas aeruginosa. Kind of assay: Antibacterial activity against Pseudomonas aeruginosa PAO1 H1105/lon+c mutant strain with lon::lux/lon+ mutation after 24 hrs by broth microdilution technique. Format: functional. In a few lines:
as §1

In assay [5] the test system is Pseudomonas aeruginosa. Kind of assay: Antibacterial activity against wild type Pseudomonas aeruginosa PAO1 H103 after 24 hrs by broth microdilution technique. The assay is classed as functional. The essentials:
as §1

For assay [6], the system named is Pseudomonas aeruginosa. Kind of assay: Antibacterial activity against Pseudomonas aeruginosa PAO1 H1105/lon+ mutant strain with lon::lux mutation assessed as fold decrease in MIC after 24 hrs by broth microdilution technique relative to wild type. The assay is classed as functional. In a few lines:
as §1

Assay [7] relates to Pseudomonas aeruginosa. Kind of assay: Antibacterial activity against 24_A2 allele containing Pseudomonas aeruginosa PAO1 H1106 mutant strain with lon::lux mutation after 24 hrs by broth microdilution technique. Format: functional. In a few lines: as §1
Assay [8] relates to Pseudomonas aeruginosa. Kind of assay: Antibacterial activity against 75_F11 allele containing Pseudomonas aeruginosa PAO1 H1136 mutant strain with PA5455::lux mutation after 24 hrs by broth microdilution technique. The assay is classed as functional. The essentials: as §1
Assay [9] deals with Pseudomonas aeruginosa. Kind of assay: Antibacterial activity against 6_G1 allele containing Pseudomonas aeruginosa PAO1 H1121 mutant strain with PA4961::lux mutation after 24 hrs by broth microdilution technique. The assay is classed as functional. In a few lines:
as §1

Assay [10] concerns Pseudomonas aeruginosa. Kind of assay: Antibacterial activity against 31_C9 allele containing Pseudomonas aeruginosa PAO1 H1104 mutant strain with lon::lux mutation assessed as fold decrease in MIC after 24 hrs by broth microdilution technique relative to wild type. Format: functional. In a few lines:
as §1

In assay [11] the test system is Pseudomonas aeruginosa. Kind of assay: Antibacterial activity against 74_D9 allele containing Pseudomonas aeruginosa PAO1 H1105 mutant strain with lon::lux mutation assessed as fold decrease in MIC after 24 hrs by broth microdilution technique relative to wild type. Format: functional. The essentials: as §1
The test system of assay [12] is Pseudomonas aeruginosa. Kind of assay: Antibacterial activity against 16_G12 allele containing Pseudomonas aeruginosa PAO1 H1125 mutant strain with recG::lux mutation after 24 hrs by broth microdilution technique. Format: functional. In a few lines:
as §1

Assay [13] deals with Pseudomonas aeruginosa. Kind of assay: Antibacterial activity against 53_F11 allele containing Pseudomonas aeruginosa PAO1 H1124 mutant strain with PA5279::lux mutation after 24 hrs by broth microdilution technique. The assay is classed as functional. In a few lines: as §1
The subject of assay [14] is Pseudomonas aeruginosa. Kind of assay: Antibacterial activity against 31_C9 allele containing Pseudomonas aeruginosa PAO1 H1104 mutant strain with lon::lux mutation after 24 hrs by broth microdilution technique. The assay is classed as functional. The essentials:
as §1

The test system of assay [15] is Pseudomonas aeruginosa. Kind of assay: Antibacterial activity against 70_H3 allele containing Pseudomonas aeruginosa PAO1 H1129 mutant strain with rnt::lux mutation after 24 hrs by broth microdilution technique. The assay is classed as functional. In a few lines:
as §1

Assay [16] deals with Pseudomonas aeruginosa. Kind of assay: Antibacterial activity against 24_A2 allele containing Pseudomonas aeruginosa PAO1 H1106 mutant strain with lon::lux mutation assessed as fold decrease in MIC after 24 hrs by broth microdilution technique relative to wild type. Format: functional. In a few lines: as §1
Assay [17] has as its system Pseudomonas aeruginosa. Kind of assay: Effect on morphological change in Pseudomonas aeruginosa PAO1 H1105/lon+ assessed as elongation in cell length at 0.03 ug/ml by Grams staining-based light microscopy.
Assay [18] concerns Pseudomonas aeruginosa. Kind of assay: Increase in lon gene expression in Pseudomonas aeruginosa PAO1 H1105 mutant strain with lon::lux mutation assessed as incese in lon::lux fusion at 0.3 times MIC by luminescence assay relative to control. Format: functional, organism-based.
Assay [19] deals with Pseudomonas aeruginosa. Kind of assay: Effect on morphological change in Pseudomonas aeruginosa PAO1 H1105 assessed as elongation in cell length at 0.03 ug/ml by Grams staining-based light microscopy. The assay is classed as functional, organism-based.
Assay [20] relates to Pseudomonas aeruginosa. Kind of assay: Effect on morphological change in Pseudomonas aeruginosa PAO1 H1105/lon+ assessed as restoration of cell division at 0.03 ug/ml by Grams staining-based light microscopy.
For assay [21], the system named is Pseudomonas aeruginosa. Kind of assay: Antimicrobial activity in 0.01 ug/ml pretreated Pseudomonas aeruginosa PAO1 H103 at 2 times MIC after overnight incubation by adaptive resistance assay. The assay is classed as functional, organism-based. In a few lines: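 Modified time-kill with PAO1 H103 grown to mid-log (OD600 0.5–0.6) in LB at 37°C with or without ciprofloxacin 0.01 or 0.03 µg/ml. Cells were pelleted, washed in prewarmed PBS pH 7.4, resuspended in prewarmed LB with ciprofloxacin 0.2 µg/ml (2× MIC) and shaken at 37°C. Samples taken every 15–20 min for 2 h and plated on LB agar for overnight CFU counts at 37°C. Four independent experiments.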

For assay [22], the system named is Pseudomonas aeruginosa. Kind of assay: Drug resistance in Pseudomonas aeruginosa PAO1 H1105 assessed as survivality at 0.0075 ug/ml after overnight incubation by adaptive resistance assay. Format: functional, organism-based.

For `CCn1cc(C(=O)O)c(=O)c2ccc(C)nc21` [NALIDIXIC ACID], the MIC against Pseudomonas aeruginosa [1] (PAO1 H1133, 24 h) is 512 µg/mL (≈ 2200 µM); against Pseudomonas aeruginosa [2] (PAO1 H1109, 24 h), 256 µg/mL (≈ 1100 µM); with Pseudomonas aeruginosa [3] (PAO1 H1105, 24 h) it was 128 µg/mL (≈ 551 µM); with Pseudomonas aeruginosa [4], 256 µg/mL (≈ 1100 µM); against Pseudomonas aeruginosa [5] (PAO1 H103, 24 h), 256 µg/mL (≈ 1100 µM); in the assay on Pseudomonas aeruginosa [7] (PAO1 H1106, 24 h), 128 µg/mL (≈ 551 µM). Also, the minimum inhibitory concentration (MIC) in the assay with Pseudomonas aeruginosa [8] (PAO1 H1136, 24 h) turned out to be 512 µg/mL (≈ 2200 µM); against Pseudomonas aeruginosa [9] (PAO1 H1121, 24 h), 128 µg/mL (≈ 551 µM); against Pseudomonas aeruginosa [12] (PAO1 H1125, 24 h), 128 µg/mL; in the assay with Pseudomonas aeruginosa [13] (PAO1 H1124, 24 h) it was 128 µg/mL (≈ 551 µM); in the assay with Pseudomonas aeruginosa [14] (PAO1 H1104, 24 h) it was 128 µg/mL (≈ 551 µM); in the assay with Pseudomonas aeruginosa [15] (PAO1 H1129, 24 h), 512 µg/mL (≈ 2200 µM). Besides, the fold change (FC) came out at 1 in the assay with Pseudomonas aeruginosa [6], 2 with Pseudomonas aeruginosa [10], 2 in the assay with Pseudomonas aeruginosa [11] and 2 in the assay with Pseudomonas aeruginosa [16].

As to `CCn1cc(C(=O)O)c(=O)c2cc(F)c(N3CCNCC3)cc21` [NORFLOXACIN], the minimum inhibitory concentration (MIC) was > 0.6 µg/mL in the assay on Pseudomonas aeruginosa [1] (PAO1 H1133, 24 h); 0.075 µg/mL (≈ 0.235 µM) against Pseudomonas aeruginosa [2] (PAO1 H1109, 24 h); 0.075 µg/mL (≈ 0.235 µM) in the assay with Pseudomonas aeruginosa [3] (PAO1 H1105, 24 h); 0.3 µg/mL (≈ 0.939 µM) against Pseudomonas aeruginosa [4]; 0.3 µg/mL (≈ 0.939 µM) with Pseudomonas aeruginosa [5] (PAO1 H103, 24 h); 0.15 µg/mL (≈ 0.47 µM) with Pseudomonas aeruginosa [7] (PAO1 H1106, 24 h). Besides, the MIC is > 0.6 µg/mL in the assay with Pseudomonas aeruginosa [8] (PAO1 H1136, 24 h); 0.075 µg/mL (≈ 0.235 µM) against Pseudomonas aeruginosa [9] (PAO1 H1121, 24 h); 0.15 µg/mL in the assay on Pseudomonas aeruginosa [12] (PAO1 H1125, 24 h); 0.15 µg/mL (≈ 0.47 µM) against Pseudomonas aeruginosa [13] (PAO1 H1124, 24 h); 0.15 µg/mL (≈ 0.47 µM) against Pseudomonas aeruginosa [14] (PAO1 H1104, 24 h); > 0.6 µg/mL in the assay on Pseudomonas aeruginosa [15] (PAO1 H1129, 24 h). Further, the fold change (FC) in the assay with Pseudomonas aeruginosa [6] is 1; in the assay with Pseudomonas aeruginosa [10], 2; in the assay on Pseudomonas aeruginosa [11] it was 4; with Pseudomonas aeruginosa [16], 2.

Take `C[C@@H](O)[C@H]1C(=O)N2C(C(=O)O)=C(SCCNC=N)C[C@H]12` [IMIPENEM ANHYDROUS]: the MIC against Pseudomonas aeruginosa [1] (PAO1 H1133, 24 h) worked out at 1 µg/mL (≈ 3.34 µM); in the assay with Pseudomonas aeruginosa [2] (PAO1 H1109, 24 h), 1 µg/mL (≈ 3.34 µM); against Pseudomonas aeruginosa [3] (PAO1 H1105, 24 h) it was 1 µg/mL (≈ 3.34 µM); against Pseudomonas aeruginosa [4], 1 µg/mL (≈ 3.34 µM); against Pseudomonas aeruginosa [5] (PAO1 H103, 24 h), 1 µg/mL (≈ 3.34 µM); against Pseudomonas aeruginosa [7] (PAO1 H1106, 24 h), 1 µg/mL (≈ 3.34 µM). Further, the MIC amounted to 1 µg/mL (≈ 3.34 µM) against Pseudomonas aeruginosa [8] (PAO1 H1136, 24 h); 1 µg/mL (≈ 3.34 µM) against Pseudomonas aeruginosa [9] (PAO1 H1121, 24 h); 1 µg/mL against Pseudomonas aeruginosa [12] (PAO1 H1125, 24 h); 1 µg/mL (≈ 3.34 µM) against Pseudomonas aeruginosa [13] (PAO1 H1124, 24 h); 1 µg/mL (≈ 3.34 µM) against Pseudomonas aeruginosa [14] (PAO1 H1104, 24 h); 1 µg/mL (≈ 3.34 µM) in the assay with Pseudomonas aeruginosa [15] (PAO1 H1129, 24 h).

With `O=C(O)c1cn(C2CC2)c2cc(N3CCNCC3)c(F)cc2c1=O` [CIPROFLOXACIN], the minimum inhibitory concentration (MIC) is 0.8 µg/mL (≈ 2.41 µM) in the assay with Pseudomonas aeruginosa [1] (PAO1 H1133, 24 h); 0.05 µg/mL (≈ 0.151 µM) with Pseudomonas aeruginosa [2] (PAO1 H1109, 24 h); 0.025 µg/mL (≈ 0.0754 µM) in the assay with Pseudomonas aeruginosa [3] (PAO1 H1105, 24 h); 0.1 µg/mL (≈ 0.302 µM) against Pseudomonas aeruginosa [4]; 0.1 µg/mL (≈ 0.302 µM) against Pseudomonas aeruginosa [5] (PAO1 H103, 24 h); 0.025 µg/mL (≈ 0.0754 µM) against Pseudomonas aeruginosa [7] (PAO1 H1106, 24 h). Besides, the minimum inhibitory concentration (MIC) was found to be 0.4 µg/mL (≈ 1.21 µM) with Pseudomonas aeruginosa [8] (PAO1 H1136, 24 h); 0.05 µg/mL (≈ 0.151 µM) with Pseudomonas aeruginosa [9] (PAO1 H1121, 24 h); 0.025 µg/mL in the assay on Pseudomonas aeruginosa [12] (PAO1 H1125, 24 h); 0.05 µg/mL (≈ 0.151 µM) with Pseudomonas aeruginosa [13] (PAO1 H1124, 24 h); 0.025 µg/mL (≈ 0.0754 µM) in the assay on Pseudomonas aeruginosa [14] (PAO1 H1104, 24 h); 0.4 µg/mL (≈ 1.21 µM) with Pseudomonas aeruginosa [15] (PAO1 H1129, 24 h). Besides, the outcome in the assay on Pseudomonas aeruginosa [17], with Pseudomonas aeruginosa [19], with Pseudomonas aeruginosa [21] and in the assay on Pseudomonas aeruginosa [22] was inactive. In addition, the fold change (FC) is 1 in the assay with Pseudomonas aeruginosa [6], 4 in the assay on Pseudomonas aeruginosa [10], 4 in the assay with Pseudomonas aeruginosa [11] and 4 in the assay with Pseudomonas aeruginosa [16]. Moreover, the outcome with Pseudomonas aeruginosa [18] and in the assay on Pseudomonas aeruginosa [20] was Active.

Take GENTAMICIN: the minimum inhibitory concentration (MIC) with Pseudomonas aeruginosa [1], in the assay on Pseudomonas aeruginosa [2], against Pseudomonas aeruginosa [3], with Pseudomonas aeruginosa [5], against Pseudomonas aeruginosa [7] and against Pseudomonas aeruginosa [8] was 2 µg/mL in each case. Also, the MIC in the assay with Pseudomonas aeruginosa [9] was 2 µg/mL; with Pseudomonas aeruginosa [12], 2 µM; against Pseudomonas aeruginosa [13], 2 µg/mL; against Pseudomonas aeruginosa [14], 2 µg/mL; in the assay with Pseudomonas aeruginosa [15], 2 µg/mL.

Usually MIC stands for the lowest concentration that inhibits growth of the organism. Higher therefore signals a less susceptible organism.
